From ChEMBL document CHEMBL1122032, “Dopaminergic activity of substituted 6-chloro-1-phenyl-2,3,4,5-tetrahydro-1H-3-benzazepines” (J Med Chem, 1982)
pEC50: −log10 of the molar value. Active and inactive are the calls of the source. The calls are words filed in the database; no cut-off is given here.

Tests used:
[1] = system: Rattus norvegicus; assay: Central dopaminergic activity against contralateral rotation(1000) in lesioned rats at the dose of 6 mg/kg (p.o.) in 2 h; I=Inactive
[2] = species on record: Canis familiaris; assay: Renal blood flow was measured in dogs; Significant activity; assay type: functional, organism-based; details: Canis lupus familiaris; Kidney
[3] = species on record: Canis familiaris; assay: Renal vascular resistance was calculated as the ratio of the mean arterial blood pressure / mean renal blood flow; I=Inactive; assay type: functional, organism-based; details: Canis lupus familiaris
[4] = system: Rattus norvegicus; assay: Central dopaminergic activity against contralateral rotation(1000) in lesioned rats(po) in 2 h; assay type: functional
Summary of the method: (§1)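 Oral dosing in rats with substantia nigra lesions, scoring contralateral rotations. RD1000 is the minimum dose producing 1000 turns in 2 h.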

[5] = species on record: Canis familiaris; assay: Compound was evaluated for average maximum percent decrease in renal vascular resistance in dogs; assay type: functional, Canis lupus familiaris
Summary of the method: (§2)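 Secondary renal screen in anesthetized dogs: cumulative dose-response by infusing drug at progressively increasing rates, 5 min per dose level. RVR ED15 is the average minimum cumulative dose lowering RVR by 15%; maximum effect is the average maximum % fall in RVR. Selectivity ratios are separations between RVR ED15 and doses giving 30% change in iliac vascular resistance, 20% in MABP, 20% in HR.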

[6] = system: Rattus norvegicus; assay: Central dopaminergic activity for minimum concentration which produced 500 rotations(ip) in 2 h; assay type: functional
Summary of the method: (§3)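 Rats with substantia nigra lesions scored for contralateral rotation after intraperitoneal dosing (routine), oral dosing for selected compounds, or intracaudal administration for intrinsic activity. RD500 and RD1000 are the minimum doses giving 500 and 1000 turns, respectively, in 2 h.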

[7] = species on record: Rattus norvegicus; assay: Central dopaminergic activity against contralateral rotation(500) in lesioned rats(ic) in 2 h; assay type: functional
Summary of the method: as §3

[8] = species on record: Canis familiaris; assay: Renal vascular resistance was calculated as the ratio of the mean arterial blood pressure / mean renal blood flow; Highly significant activity; assay type: functional, organism-based; details: Canis lupus familiaris
[9] = species on record: Canis familiaris; assay: Renal blood flow was measured in dogs; Highly significant activity; assay type: functional, organism-based; details: Canis lupus familiaris; Kidney
[10] = system: Canis familiaris; assay: Compound was evaluated for determining renal vascular resistance(iv) in dogs; assay type: functional, Canis lupus familiaris
Summary of the method: as §2

[11] = Selectivity ratio of Compound as ratio of ED15 relative to iliac vascular resistance(IVR) ED30; assay type: functional
Summary of the method: as §2

[12] = species on record: Rattus norvegicus; assay: Adenylase cyclase activity in rat striatal membranes at the concentration of 10e-6; assay type: functional; details: Striatum, Membrane
[13] = species on record: Rattus norvegicus; assay: Adenylase cyclase activity in rat striatal membranes at the concentration of 10e-5; assay type: functional; details: Striatum, Membrane
[14] = Selectivity ratio of compound as ED15 relative to heart rate(HR) ED20; assay type: functional
Summary of the method: as §2

[15] = system: Rattus norvegicus; assay: Central dopaminergic activity against contralateral rotation(1000) in lesioned rats at the dose of 5.8(po) in 2 h; I=Inactive; assay type: functional, organism-based
Summary of the method: as §1

[16] = Selectivity ratio of compound as ratio of ED15 relative to mean arterial blood pressure(MABP) ED20; assay type: functional
Summary of the method: as §2

[17] = species on record: Rattus norvegicus; assay: Adenylase cyclase activity in rat striatal membranes; assay type: functional, organism-based, Membrane; details: Striatum
[18] = species on record: Rattus norvegicus; assay: Central dopaminergic activity against contralateral rotation(500) in lesioned rats(ic); assay type: functional
Summary of the method: as §3

[19] = system: Rattus norvegicus; assay: Central dopaminergic activity against contralateral rotation(1000) in lesioned rats(po) in 2 hr at 10 mg/kg; I=Inactive; assay type: functional, organism-based; parameters: dose 10 mg/kg
Summary of the method: as §1

[20] = species on record: Canis familiaris; assay: Renal blood flow was measured in dogs; I=Inactive; assay type: functional, organism-based; details: Canis lupus familiaris; Kidney
[21] = system: Rattus norvegicus; assay: Central dopaminergic activity for minimum concentration which produced 500 rotations at the dose of 2.0 mg/kg (i.p.) in 2 h; assay type: functional; details: route intraperitoneal
Summary of the method: as §3

[22] = system: Rattus norvegicus; assay: Central dopaminergic activity against contralateral rotation(1000) in lesioned rats at the dose of 6.0 mg/kg (p.o.) in 2 h; assay type: functional; details: route oral
Summary of the method: as §1

[23] = system: Rattus norvegicus; assay: Central dopaminergic activity for minimum concentration which produced 500 rotations(ip); assay type: functional
Summary of the method: as §3

[24] = system: Rattus norvegicus; assay: Central dopaminergic activity for minimum concentration which produced 500 rotations at the dose of 10 mg/kg (i.p.) in 2 h; I=Inactive; assay type: functional, organism-based; parameters: dose 10 mg/kg
Summary of the method: as §3

[25] = species on record: Rattus norvegicus; assay: Central dopaminergic activity against contralateral rotation(500) in lesioned rats; assay type: functional
Summary of the method: as §3

Compound | RBF [2] | RVR [3] | Decrease RVR [5] [%] | RD500 [6] [mg/kg] | RVR [8] | RBF [9] | RVR ED15 [10] [mg/kg] | other results
Oc1cc2c(c(Cl)c1O)CCN(Cc1ccco1)CC2c1cccc(Cl)c1 (centres undefined) | Significant activity | inactive |  |  |  |  |  | RD1000 [1]: inactive
Br.Oc1cc2c(c(Cl)c1O)CCNCC2c1ccccc1 (centres undefined) |  |  | 39 | 0.03 | Active | Active | 0.0035 | RD1000 [4]: 4.04 mg/kg; RD500 [7]: 0.22 ug rat-1
Br.Oc1cc2c(c(Cl)c1O)CCNCC2c1cccc(C(F)(F)F)c1 (centres undefined) |  |  | 44 | 0.71 | Significant activity | Highly significant activity | 0.008 | Ratio [11]: 10; DA response [12]: 59%; DA response [13]: 64%; Ratio [14]: 75; RD1000 [15]: inactive; Ratio [16]: >6072
CN1CCc2c(cc(O)c(O)c2Cl)C(c2ccccc2)C1.Cl (centres undefined) | Significant activity |  |  | 0.03 | Significant activity |  |  | pEC50 [17]: 6.22; RD500 [18]: 0.32 ug rat-1
C=CCN1CCc2c(cc(OC(C)=O)c(OC(C)=O)c2Cl)C(c2ccccc2)C1.Cl (centres undefined) |  |  |  | 0.03 |  |  |  | RD1000 [19]: inactive
Br.CN1CCc2c(cc(O)c(O)c2Cl)C(c2cccc(C(F)(F)F)c2)C1 (centres undefined) |  | inactive |  |  |  |  |  | RBF [20]: inactive; RD500 [21]: 594 turns/2 h; RD1000 [22]: 296 turns/2 h
Cl.Oc1cc2c(c(Cl)c1O)CCN(Cc1ccc(C(F)(F)F)cc1)CC2c1ccccc1 (centres undefined) | Significant activity | inactive |  |  |  |  |  | RD500 [23]: 455 turns/2 h
CS(=O)(=O)O.Oc1ccc(C2CNCCc3c2cc(O)c(O)c3Cl)cc1 (centres undefined) [FENOLDOPAM MESYLATE] |  |  | 59 |  | Significant activity | Highly significant activity | 0.0003 | RD500 [24]: inactive; Ratio [11]: > 6070; Ratio [14]: >6072; RD500 [25]: 0.5 ug rat-1; Ratio [16]: >6072
